ChEMBL document CHEMBL1123867, “Anticonvulsant O-alkyl sulfamates. 2,3:4,5-Bis-O-(1-methylethylidene)-beta-D-fructopyranose sulfamate and related compounds” (1987)
Activity calls are given as the source filed them. The calls are words filed in the database; no cut-off is given here.

Legend:
Mus musculus [1] = test: Anticonvulsant activity following p.o. administration by standard maximal electroshock test in mice.; assay type: functional; details: po
How it was run: (§1)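 Supramaximal electroshock: 50-mA current (60 Hz, 0.20 s) via corneal electrodes induced hind-limb tonic extension; inhibition of this component scored as activity. Mice dosed ip and/or po in aqueous solution or suspension (ca. 0.1% Tween 80, distilled water). Tested at 30, 60, 120 and 240 min (sometimes 45 min); ten mice per time point.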

Mus musculus [2] = test: Anticonvulsant activity by using a standard maximal electroshock test (MES) in mice, by intraperitoneal administration of the compound; assay type: functional; details: ip; how it was run: as §1
Mus musculus [3] = test: Percentage block of the hind-limb tonic-extensor seizure was determined after application of an electric shock to mice for 240 min followed by 200 mg/kg peroral dose; assay type: functional; details: route oral; how it was run: as §1
Mus musculus [4] = test: Percentage block of the hind-limb tonic-extensor seizure was determined after application of an electric shock to mice for 120 min followed by 200 mg/kg peroral dose; assay type: functional; details: route oral; how it was run: as §1
Mus musculus [5] = test: Percentage block of the hind-limb tonic-extensor seizure was determined after application of an electric shock to mice for 60 min followed by 100 mg/kg intraperitoneal dose; assay type: functional; how it was run: as §1
Mus musculus [6] = test: Percentage block of the hind-limb tonic-extensor seizure was determined after application of an electric shock to mice for 30 min followed by 100 mg/kg intraperitoneal dose; assay type: functional; how it was run: as §1
Mus musculus [7] = test: Percentage block of the hind-limb tonic-extensor seizure was determined after application of an electric shock to mice for 120 min followed by 100 mg/kg intraperitoneal dose; assay type: functional; how it was run: as §1
Mus musculus [8] = test: Percentage block of the hind-limb tonic-extensor seizure was determined after application of an electric shock to mice for 60 min followed by 200 mg/kg peroral dose; assay type: functional; details: route oral
How it was run: (§2)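 Mouse MES test: supramaximal seizure from a 50-mA current (60 Hz, 0.20-s) through corneal electrodes. […] Ten mice per time point. Compound given in aqueous solution or in suspension in ca. 0.1% Tween 80 and distilled water. Free food and water except during testing.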

Mus musculus [9] = test: Percentage block of the hind-limb tonic-extensor seizure was determined after application of an electric shock to mice for 240 min followed by 100 mg/kg intraperitoneal dose; assay type: functional; how it was run: as §1
Mus musculus [10] = test: Anticonvulsant activity by using a standard maximal electroshock test (MES) in mice, by 100 mg/kg intraperitoneal administration of the compound; I=inactive, 0-10% block; assay type: functional, organism-based; parameters: dose 100 mg/kg; how it was run: as §1
Mus musculus [11] = test: Percentage block of the hind-limb tonic-extensor seizure was determined after application of an electric shock to mice for 30 min followed by 200 mg/kg peroral dose; assay type: functional; details: route oral; how it was run: as §1
Mus musculus [12] = test: Percentage block of the hind-limb tonic-extensor seizure was determined after application of an electric shock to mice for 60 min followed by 200 mg/kg intraperitoneal dose; assay type: functional; how it was run: as §2
Mus musculus [13] = test: Percentage block of the hind-limb tonic-extensor seizure was determined after application of an electric shock to mice for 60 min followed by 400 mg/kg peroral dose; assay type: functional; details: route oral; how it was run: as §2
Mus musculus [14] = test: Percentage block of the hind-limb tonic-extensor seizure was determined after application of an electric shock to mice for 240 min followed by 200 mg/kg intraperitoneal dose; assay type: functional; how it was run: as §1
Mus musculus [15] = test: Percentage block of the hind-limb tonic-extensor seizure was determined after application of an electric shock to mice for 240 min followed by 400 mg/kg peroral dose; assay type: functional; details: route oral; how it was run: as §1
Mus musculus [16] = test: Percentage block of the hind-limb tonic-extensor seizure was determined after application of an electric shock to mice for 120 min followed by 200 mg/kg intraperitoneal dose; assay type: functional; how it was run: as §1
Mus musculus [17] = test: Percentage block of the hind-limb tonic-extensor seizure was determined after application of an electric shock to mice for 120 min followed by 400 mg/kg peroral dose; assay type: functional; details: route oral; how it was run: as §1
Mus musculus [18] = test: Percentage block of the hind-limb tonic-extensor seizure was determined after application of an electric shock to mice for 30 min followed by 200 mg/kg intraperitoneal dose; assay type: functional; how it was run: as §1
Mus musculus [19] = test: Percentage block of the hind-limb tonic-extensor seizure was determined after application of an electric shock to mice for 30 min followed by 400 mg/kg peroral dose; assay type: functional; details: route oral; how it was run: as §1
Mus musculus [20] = test: Anticonvulsant activity by using a standard maximal electroshock test (MES) in mice, by 200 mg/kg peroral administration of the compound; I=inactive, 0-10% block; assay type: functional, organism-based; parameters: dose 200 mg/kg; how it was run: as §1
Mus musculus [21] = test: Anticonvulsant activity by using a standard maximal electroshock test (MES) in mice, by 100 mg/kg intraperitoneal administration of the compound; i =inactive; assay type: functional, organism-based; parameters: dose 100 mg/kg; how it was run: as §1

Structure (SMILES) | ED50 (Mus musculus [1]) [mg/kg] | ED50 (Mus musculus [2]) [mg/kg] | Block (Mus musculus [3]) [%] | Block (Mus musculus [4]) [%] | Block (Mus musculus [5]) [%] | Block (Mus musculus [6]) [%] | Block (Mus musculus [7]) [%] | Block (Mus musculus [8]) [%] | Block (Mus musculus [9]) [%] | Block (Mus musculus [11]) [%] | further results
NS(=O)(=O)OCC1CCCCO1 (stereo not given) | 154 | 195 | – | – | – | – | – | – | – | – | –
CC1(C)OC2C3OC4(CCCCC4)O[C@@H]3CO[C@@]2(COS(N)(=O)=O)O1 (stereo not given in full) | > 400 | – | 20 | 20 | 0 | 0 | 0 | 0 | 0 | 10 | ED50 (Mus musculus [10]): inactive
CC1(C)O[C@@H]2[C@H](O1)[C@H]1OC(C)(C)OC1O[C@@H]2COS(N)(=O)=O (stereo not given in full) | > 200 | 175 | – | – | – | – | – | – | – | – | Block (Mus musculus [12]): 40%; Block (Mus musculus [13]): 80%; Block (Mus musculus [14]): 30%; Block (Mus musculus [15]): 80%; Block (Mus musculus [16]): 50%; Block (Mus musculus [17]): 90%; Block (Mus musculus [18]): 20%; Block (Mus musculus [19]): 50%
NS(=O)(=O)OCC(c1ccccc1)c1ccccc1 | 147 | – | 100 | 80 | 0 | 0 | 0 | 70 | 0 | 80 | ED50 (Mus musculus [10]): inactive
CC1(C)O[C@@H]2CO[C@@]3(COS(=O)(=O)N=[N+]=[N-])OC(C)(C)OC3[C@@H]2O1 (stereo not given in full) | ~200 | > 100 | 100 | 70 | 40 | 20 | 50 | 50 | 30 | 30 | –
CCCCCCCCCC1(C)OCC(COS(N)(=O)=O)O1 (stereo not given) | > 200 | 319 | – | – | – | – | – | – | – | – | –
CN(C)S(=O)(=O)OC[C@@]12OC[C@H]3OC(C)(C)OC3C1OC(C)(C)O2 (stereo not given in full) | > 200 | > 100 | 80 | 80 | 30 | 30 | 50 | 40 | 30 | 30 | –
NS(=O)(=O)OCCc1ccccc1 [SULFAMIC ACID PHENETHYL ESTER] | ~100 | ~50 | 80 | 100 | 100 | 90 | 70 | 100 | 20 | 70 | –
CC1(C)OC2[C@H](O)[C@H](O)CO[C@@]2(COS(N)(=O)=O)O1 (stereo not given in full) | – | – | 0 | 0 | 0 | 0 | – | 0 | 0 | 0 | ED50 (Mus musculus [20]): inactive; ED50 (Mus musculus [10]): inactive
CC(=O)Nc1nnc(S(N)(=O)=O)s1 [ACETAZOLAMIDE] | 45 | – | – | – | – | – | – | – | – | – | –
COC1(COS(N)(=O)=O)OC(CO)[C@@H](O)C1O (stereo not given in full) | – | – | – | – | – | – | – | – | – | – | ED50 (Mus musculus [21]): inactive
